Assay results: ChEMBL document CHEMBL1800050, “A new class of phenazines with activity against a chloroquine resistant Plasmodium falciparum strain and antimicrobial activity” (J Med Chem, 2011)
Calls of active or inactive are those of the source. The calls are words filed in the database; no cut-off is given here.

How the values were obtained:
Plasmodium falciparum [1] = experiment: Antimalarial activity against chloroquine-sensitive Plasmodium falciparum NF54 infected in human erythrocytes assessed as inhibition of parasite growth after 72 hrs by Geimsa staining based light microscopic analysis; assay type: functional, organism-based; settings: NF54, 72 h
Plasmodium falciparum [2] = experiment: Antimalarial activity against chloroquine-sensitive Plasmodium falciparum NF54 infected in human erythrocytes assessed as reduction of parasitemia level at 20 uM after 3 days by Geimsa staining based light microscopic analysis (reference value: 2.55 +/- 0.21%); assay type: functional; set-up: scale not given: the % may be the effect or the level left
Plasmodium falciparum [3] = experiment: Antimalarial activity against chloroquine-sensitive Plasmodium falciparum NF54 infected in human erythrocytes assessed as reduction of parasitemia level at 20 uM after 4 days by Geimsa staining based light microscopic analysis (reference value: 2.73 +/- 0.16%); assay type: functional; set-up: scale not given: the % may be the effect or the level left
Plasmodium falciparum [4] = experiment: Antimalarial activity against chloroquine-sensitive Plasmodium falciparum NF54 infected in human erythrocytes assessed as reduction of parasitemia level at 20 uM after 1 day by Geimsa staining based light microscopic analysis (reference value: 0.97 +/- 0.1%); assay type: functional; set-up: scale not given: the % may be the effect or the level left
Plasmodium falciparum [5] = experiment: Antimalarial activity against chloroquine-sensitive Plasmodium falciparum NF54 infected in human erythrocytes assessed as reduction of parasitemia level at 20 uM after 2 days by Geimsa staining based light microscopic analysis (reference value: 1.21 +/- 0.12%); assay type: functional; set-up: scale not given: the % may be the effect or the level left
Mus musculus [6] = experiment: Toxicity in […] Plasmodium berghei ANKA infected C57BL/6 mouse assessed as mortality with anemia at 100 mg/kg, ip administered 3 to 9 days post infection measured on day 10; assay type: organism-based; set-up: dose 100 mg/kg, route intraperitoneal; settings: in vivo
In short: (§1)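 Infected C57BL/6 mice were followed over time for blood parasitemia and for survival, with a chloroquine-treated group as reference. Death from cerebral malaria and later death from anemia were recorded separately.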

Plasmodium berghei [7] = experiment: Antimalarial activity against […] Plasmodium berghei ANKA infected in C57BL/6 mouse assessed as clearance of parasite from blood of mouse at 100 mg/kg, ip administered 3 to 9 days post infection by Geimsa staining based microscopic analysis; assay type: functional, organism-based; set-up: dose 100 mg/kg; in short: as §1
Plasmodium berghei [8] = experiment: Antimalarial activity against […] Plasmodium berghei ANKA infected in C57BL/6 mouse assessed as protection against cerebral malaria at 100 mg/kg, ip administered 3 to 9 days post infection by Geimsa staining based microscopic analysis; assay type: functional, organism-based; set-up: dose 100 mg/kg; in short: as §1
Plasmodium falciparum [9] = experiment: Antimalarial activity against chloroquine-sensitive Plasmodium falciparum NF54 infected in human erythrocytes assessed as inhibition of parasite growth at 2.5 to 10 uM after 72 hrs by Geimsa staining based light microscopic analysis; assay type: functional, organism-based
Plasmodium falciparum [10] = experiment: Antimalarial activity against chloroquine-sensitive Plasmodium falciparum NF54 infected in human erythrocytes assessed as reduction of parasitemia level at 3 uM after 1 day by Geimsa staining based light microscopic analysis (reference value: 0.97 +/- 0.1%); assay type: functional; set-up: scale not given: the % may be the effect or the level left
Plasmodium falciparum [11] = experiment: Antimalarial activity against chloroquine-sensitive Plasmodium falciparum NF54 infected in human erythrocytes assessed as reduction of parasitemia level at 3 uM after 2 days by Geimsa staining based light microscopic analysis (reference value: 1.21 +/- 0.12%); assay type: functional; set-up: scale not given: the % may be the effect or the level left
Plasmodium falciparum [12] = experiment: Antimalarial activity against chloroquine-sensitive Plasmodium falciparum NF54 infected in human erythrocytes assessed as reduction of parasitemia level at 3 uM after 3 days by Geimsa staining based light microscopic analysis (reference value: 2.55 +/- 0.21%); assay type: functional; set-up: scale not given: the % may be the effect or the level left
Plasmodium falciparum [13] = experiment: Antimalarial activity against chloroquine-sensitive Plasmodium falciparum NF54 infected in human erythrocytes assessed as reduction of parasitemia level at 3 uM after 4 days by Geimsa staining based light microscopic analysis (reference value: 2.73 +/- 0.16%); assay type: functional; set-up: scale not given: the % may be the effect or the level left
Plasmodium falciparum [14] = experiment: Antimalarial activity against chloroquine-sensitive Plasmodium falciparum NF54 infected in human erythrocytes assessed as reduction of parasitemia level at 10 uM after 1 day by Geimsa staining based light microscopic analysis (reference value: 0.97 +/- 0.1%); assay type: functional; set-up: scale not given: the % may be the effect or the level left
Plasmodium falciparum [15] = experiment: Antimalarial activity against chloroquine-sensitive Plasmodium falciparum NF54 infected in human erythrocytes assessed as reduction of parasitemia level at 10 uM after 3 days by Geimsa staining based light microscopic analysis (reference value: 2.55 +/- 0.21%); assay type: functional; set-up: scale not given: the % may be the effect or the level left
Plasmodium falciparum [16] = experiment: Antimalarial activity against chloroquine-sensitive Plasmodium falciparum NF54 infected in human erythrocytes assessed as reduction of parasitemia level at 10 uM after 2 days by Geimsa staining based light microscopic analysis (reference value: 1.21 +/- 0.12%); assay type: functional; set-up: scale not given: the % may be the effect or the level left
Plasmodium falciparum [17] = experiment: Antimalarial activity against chloroquine-sensitive Plasmodium falciparum NF54 infected in human erythrocytes assessed as reduction of parasitemia level at 10 uM after 4 days by Geimsa staining based light microscopic analysis (reference value: 2.73 +/- 0.16%); assay type: functional; set-up: scale not given: the % may be the effect or the level left
Plasmodium berghei [18] = experiment: Antimalarial activity against […] Plasmodium berghei ANKA infected in C57BL/6 mouse assessed as clearance of parasite from blood of mouse at 150 mg/kg, ip administered 3 to 9 days post infection measured on day 5 to 7 by Geimsa staining based microscopic analysis; assay type: functional, organism-based; set-up: dose 150 mg/kg; in short: as §1
Plasmodium berghei [19] = experiment: Antimalarial activity against […] Plasmodium berghei ANKA infected in C57BL/6 mouse assessed as clearance of parasite from blood of mouse at 80 mg/kg, ip administered 3 to 9 days post infection by Geimsa staining based microscopic analysis; assay type: functional, organism-based; set-up: dose 80 mg/kg; in short: as §1
Mus musculus [20] = experiment: Toxicity in […] Plasmodium berghei ANKA infected C57BL/6 mouse assessed as mortality with anemia at 80 mg/kg, ip administered 3 to 9 days post infection measured on day 10; assay type: organism-based; set-up: dose 80 mg/kg, route intraperitoneal; settings: in vivo; in short: as §1
Plasmodium berghei [21] = experiment: Antimalarial activity against […] Plasmodium berghei ANKA infected in C57BL/6 mouse assessed as protection against cerebral malaria at 80 mg/kg, ip administered 3 to 9 days post infection by Geimsa staining based microscopic analysis; assay type: functional, organism-based; set-up: dose 80 mg/kg; in short: as §1
Plasmodium falciparum [22] = experiment: Antimalarial activity against chloroquine-sensitive Plasmodium falciparum NF54 infected in human erythrocytes assessed as reduction of parasitemia level at 0.032 uM after 3 days by Geimsa staining based light microscopic analysis (reference value: 2.55 +/- 0.21%); assay type: functional; set-up: scale not given: the % may be the effect or the level left
Plasmodium falciparum [23] = experiment: Antimalarial activity against chloroquine-sensitive Plasmodium falciparum NF54 infected in human erythrocytes assessed as reduction of parasitemia level at 0.032 uM after 1 day by Geimsa staining based light microscopic analysis (reference value: 0.97 +/- 0.1%); assay type: functional; set-up: scale not given: the % may be the effect or the level left
Plasmodium falciparum [24] = experiment: Antimalarial activity against chloroquine-sensitive Plasmodium falciparum NF54 infected in human erythrocytes assessed as reduction of parasitemia level at 0.032 uM after 2 days by Geimsa staining based light microscopic analysis (reference value: 1.21 +/- 0.12%); assay type: functional; set-up: scale not given: the % may be the effect or the level left
Plasmodium falciparum [25] = experiment: Antimalarial activity against chloroquine-sensitive Plasmodium falciparum NF54 infected in human erythrocytes assessed as reduction of parasitemia level at 0.032 uM after 4 days by Geimsa staining based light microscopic analysis (reference value: 2.73 +/- 0.16%); assay type: functional; set-up: scale not given: the % may be the effect or the level left
Plasmodium berghei [26] = experiment: Antimalarial activity against […] Plasmodium berghei ANKA infected in C57BL/6 mouse assessed as clearance of parasite from blood of mouse at 25 mg/kg, ip administered 3 to 9 days post infection by Geimsa staining based microscopic analysis; assay type: functional, organism-based; set-up: dose 25 mg/kg; in short: as §1

For `Oc1ccc2ccccc2c1-c1cc2nc3ncccc3nc2c2ccccc12`, the IC50 (Plasmodium falciparum [1]) was 5.23 µM, the Activity (Plasmodium falciparum [2]) was 0% and the Activity (Plasmodium falciparum [3]) was 0%. The Activity (Plasmodium falciparum [4]) was 0.04%, the Activity (Plasmodium falciparum [5]) was 0% and the Activity (Mus musculus [6]) was “Toxic”. For the same compound, the Activity (Plasmodium berghei [7]) was “inactive” and the Activity (Plasmodium berghei [8]) was “Active”.
`Oc1c(-c2cc3nc4c(O)nc(S)nc4nc3c3ccccc23)ccc2ccccc12` was tested, and the inhibition (Plasmodium falciparum [9]) was “inactive”.
For `Oc1c(-c2cc3nc4cc(Cl)c(Cl)cc4nc3c3ccccc23)ccc2ccccc12`, the IC50 (Plasmodium falciparum [1]) was 0.51 µM, the Activity (Plasmodium falciparum [10]) was 0.17% and the Activity (Plasmodium falciparum [11]) was 0.15%. For the same compound, the Activity (Plasmodium falciparum [12]) was 0% and the Activity (Plasmodium falciparum [13]) was 0%.
With `O=C(O)c1cnc2cc(-c3c(O)ccc4ccccc34)c3ccccc3c2n1` the inhibition (Plasmodium falciparum [9]) was “inactive”.
In the case of `Oc1ccc2ccccc2c1-c1cc2nc3cc(Cl)c(Cl)cc3nc2c2ccccc12`, the IC50 (Plasmodium falciparum [1]) is reported as 5.05 µM, the Activity (Plasmodium falciparum [2]) is reported as 0% and the Activity (Plasmodium falciparum [3]) is reported as 0%. The Activity (Plasmodium falciparum [4]) was 0.14%, the Activity (Plasmodium falciparum [5]) was 0.01% and the Activity (Mus musculus [6]) was “Toxic”. For the same compound, the Activity (Plasmodium berghei [7]) was “inactive” and the Activity (Plasmodium berghei [8]) was “Active”.
`O/N=C1/C=C(c2c(O)ccc3ccccc23)c2ccccc2/C1=N/O` was tested, and the IC50 (Plasmodium falciparum [1]) was 3.73 µM, the Activity (Plasmodium falciparum [14]) was 0.94% and the Activity (Plasmodium falciparum [15]) was 0.04%. The Activity (Plasmodium falciparum [16]) was 0.2% and the Activity (Plasmodium falciparum [17]) was 0%.
For `O=C1C=C(c2ccc3ccccc3c2O)c2ccccc2C1=O`, the inhibition (Plasmodium falciparum [9]) was “inactive”.
For `Oc1c(-c2cc3nc4ccccc4nc3c3ccccc23)ccc2ccccc12`, the IC50 (Plasmodium falciparum [1]) was 0.88 µM, the Activity (Plasmodium falciparum [10]) was 0.27% and the Activity (Plasmodium falciparum [11]) was 0.11%. It also gave an Activity (Plasmodium falciparum [12]) of 0.02% and an Activity (Plasmodium falciparum [13]) of 0%.
For `Oc1ccc2ccccc2c1-c1cc2c(c3ccccc13)=NC1(CCCCC1)N=2`, the inhibition (Plasmodium falciparum [9]) was “inactive”.
`Oc1c(-c2cc3nc4ncccc4nc3c3ccccc23)ccc2ccccc12` was tested, and the inhibition (Plasmodium falciparum [9]) was “inactive”.
With `Oc1ccc2cc(Br)ccc2c1-c1cc2nc3ccccc3nc2c2ccc(Br)cc12` the IC50 (Plasmodium falciparum [1]) was 0.64 µM, the Activity (Plasmodium falciparum [14]) was 0.14% and the Activity (Plasmodium falciparum [15]) was 0%. The Activity (Plasmodium falciparum [16]) was 0.01%, the Activity (Plasmodium falciparum [17]) was 0% and the Activity (Plasmodium berghei [18]) was “Active”.
With `Nc1nnc2cc(-c3c(O)ccc4ccccc34)c3ccccc3c2n1` the inhibition (Plasmodium falciparum [9]) was “inactive”.
`Oc1ccc2ccccc2c1-c1cc2nc3c(O)nc(S)nc3nc2c2ccccc12` was tested, and the inhibition (Plasmodium falciparum [9]) was “inactive”.
For `O=C(O)c1cnc2cc(-c3ccc4ccccc4c3O)c3ccccc3c2n1`, the inhibition (Plasmodium falciparum [9]) was “inactive”.
In the case of `Oc1ccc2ccccc2c1-c1cc2nc3ccccc3nc2c2ccccc12`, the IC50 (Plasmodium falciparum [1]) is reported as 4.11 µM, the Activity (Plasmodium falciparum [2]) is reported as 0.02% and the Activity (Plasmodium berghei [19]) is reported as “inactive”. It also gave an Activity (Plasmodium falciparum [3]) of 0%, an Activity (Plasmodium falciparum [4]) of 0.23% and an Activity (Plasmodium falciparum [5]) of 0.07%. For the same compound, the Activity (Mus musculus [20]) was “Toxic” and the Activity (Plasmodium berghei [21]) was “Active”.
Work on `CCN(CC)CCCC(C)Nc1ccnc2cc(Cl)ccc12` (stereo not drawn) [CHLOROQUINE] yielded an Activity (Plasmodium falciparum [22]) of 0%, an Activity (Plasmodium falciparum [23]) of 0.06% and an Activity (Plasmodium falciparum [24]) of 0%. For the same compound, the Activity (Plasmodium falciparum [25]) was 0% and the Activity (Plasmodium berghei [26]) was “inactive”.
